From ChEMBL document CHEMBL1649093, “Phthalazinone pyrazoles as potent, selective, and orally bioavailable inhibitors of Aurora-A kinase” (J Med Chem, 2011)
≈ marks a conversion by molar mass, not a printed value. Calls of active or inactive are those of the source. The calls are words filed in the database; no cut-off is given here.

Tests used:
MCF7 [1] = assay: Cytotoxicity against human MCF7 cells; format: functional, cell-based
Aurora kinase B = Aurora kinase B (Homo sapiens, UniProt Q96GD4); assay: Inhibition of Aurora B by ELISA
Sequence of Aurora kinase B (Q96GD4 whole entry, the tested form may be a part): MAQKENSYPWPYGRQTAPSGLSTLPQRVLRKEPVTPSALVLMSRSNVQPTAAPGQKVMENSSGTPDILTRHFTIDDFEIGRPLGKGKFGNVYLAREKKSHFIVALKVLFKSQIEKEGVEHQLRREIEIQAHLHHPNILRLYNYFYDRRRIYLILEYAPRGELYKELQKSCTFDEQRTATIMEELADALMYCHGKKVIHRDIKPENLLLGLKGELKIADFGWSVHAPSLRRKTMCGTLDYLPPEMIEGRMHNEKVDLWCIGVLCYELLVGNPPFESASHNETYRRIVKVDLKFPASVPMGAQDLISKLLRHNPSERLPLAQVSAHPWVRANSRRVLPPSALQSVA
Procedure, shortened: (§1)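 ELISA on plates coated with GST fusion carrying histone H3 residues 1-15, blocked with 1 mg/mL I-block. Aurora-A or Aurora-B kinase reacted with compound and 30 μM ATP in kinase buffer with 1 μg/mL I-block; stopped after 40 min with 25 mM EDTA. Phosphorylation read with anti-phospho-histone H3 (Ser10) 6G3 mAb. IC50 from triplicate averages.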

HCT-116 = assay: Cytotoxicity against human HCT116 cells after 5 days by celltiter-glo assay; format: functional, cell-based; details: HCT-116, 120 h
COLO 205 = assay: Cytotoxicity against human COLO205 cells; format: functional, cell-based
Aurora kinase A = biological target: T1, Aurora kinase A (Homo sapiens, UniProt O14965); assay: Inhibition of Aurora A by ELISA; procedure, shortened: as §1
T1 sequence (O14965 whole entry): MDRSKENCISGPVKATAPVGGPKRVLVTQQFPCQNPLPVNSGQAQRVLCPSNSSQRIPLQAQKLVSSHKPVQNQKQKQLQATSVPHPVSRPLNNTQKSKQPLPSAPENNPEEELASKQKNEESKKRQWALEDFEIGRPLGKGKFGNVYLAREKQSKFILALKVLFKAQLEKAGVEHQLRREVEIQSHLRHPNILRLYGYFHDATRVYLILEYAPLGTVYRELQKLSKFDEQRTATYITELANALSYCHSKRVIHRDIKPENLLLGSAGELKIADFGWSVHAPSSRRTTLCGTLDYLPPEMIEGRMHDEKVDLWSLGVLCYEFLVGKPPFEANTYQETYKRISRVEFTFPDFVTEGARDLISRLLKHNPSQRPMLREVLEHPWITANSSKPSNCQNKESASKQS

[2] = Selectivity for Aurora A over Aurora B
Cytochrome P450 2D6 = Cytochrome P450 2D6 (Homo sapiens, UniProt P10635); assay: Inhibition of CYP2D6; format: ADME
Sequence of Cytochrome P450 2D6 (P10635 whole entry): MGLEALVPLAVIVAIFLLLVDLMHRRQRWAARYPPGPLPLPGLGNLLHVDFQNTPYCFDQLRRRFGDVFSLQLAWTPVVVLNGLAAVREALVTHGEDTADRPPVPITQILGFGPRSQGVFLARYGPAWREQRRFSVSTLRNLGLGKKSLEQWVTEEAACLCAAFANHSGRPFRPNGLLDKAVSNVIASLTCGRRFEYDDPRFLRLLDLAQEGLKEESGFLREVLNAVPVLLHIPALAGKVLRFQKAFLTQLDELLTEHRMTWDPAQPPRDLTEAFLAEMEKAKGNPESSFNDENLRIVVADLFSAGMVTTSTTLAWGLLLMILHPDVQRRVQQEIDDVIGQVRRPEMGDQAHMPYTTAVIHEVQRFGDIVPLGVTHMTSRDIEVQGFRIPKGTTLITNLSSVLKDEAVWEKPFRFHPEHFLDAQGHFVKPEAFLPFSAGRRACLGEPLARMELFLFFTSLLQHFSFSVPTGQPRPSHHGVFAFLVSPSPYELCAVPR

[3] = Clearance in human microsome measured per mg of protein; format: ADME; details: microsomes
Cytochrome P450 3A4 = Cytochrome P450 3A4 (Homo sapiens, UniProt P08684); assay: Inhibition of CYP3A4; format: ADME
Sequence of Cytochrome P450 3A4 (P08684 whole entry): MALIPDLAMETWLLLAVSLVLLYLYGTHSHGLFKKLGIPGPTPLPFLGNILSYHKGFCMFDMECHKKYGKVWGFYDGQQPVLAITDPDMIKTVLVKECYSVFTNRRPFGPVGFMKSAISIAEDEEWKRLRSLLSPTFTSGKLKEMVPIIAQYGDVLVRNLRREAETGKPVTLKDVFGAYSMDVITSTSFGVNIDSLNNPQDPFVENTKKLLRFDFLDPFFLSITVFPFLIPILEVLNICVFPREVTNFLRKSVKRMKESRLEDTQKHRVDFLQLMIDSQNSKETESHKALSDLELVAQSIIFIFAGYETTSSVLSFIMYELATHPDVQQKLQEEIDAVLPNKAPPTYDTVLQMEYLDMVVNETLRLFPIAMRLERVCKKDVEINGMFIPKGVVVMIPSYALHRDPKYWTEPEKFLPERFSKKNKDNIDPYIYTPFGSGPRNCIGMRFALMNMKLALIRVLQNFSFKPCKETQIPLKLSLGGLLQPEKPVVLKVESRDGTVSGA

[4] = Clearance in rat hepatocytes measured per 10^6 cells; format: ADME, cell-based, Liver, Hepatocyte
[5] = Aqueous solubility of the compound; format: physicochemical; details: buffer
Cytochrome P450 2C9 = Cytochrome P450 2C9 (Homo sapiens, UniProt P11712); assay: Inhibition of CYP2C9; format: ADME
Sequence of Cytochrome P450 2C9 (P11712 whole entry): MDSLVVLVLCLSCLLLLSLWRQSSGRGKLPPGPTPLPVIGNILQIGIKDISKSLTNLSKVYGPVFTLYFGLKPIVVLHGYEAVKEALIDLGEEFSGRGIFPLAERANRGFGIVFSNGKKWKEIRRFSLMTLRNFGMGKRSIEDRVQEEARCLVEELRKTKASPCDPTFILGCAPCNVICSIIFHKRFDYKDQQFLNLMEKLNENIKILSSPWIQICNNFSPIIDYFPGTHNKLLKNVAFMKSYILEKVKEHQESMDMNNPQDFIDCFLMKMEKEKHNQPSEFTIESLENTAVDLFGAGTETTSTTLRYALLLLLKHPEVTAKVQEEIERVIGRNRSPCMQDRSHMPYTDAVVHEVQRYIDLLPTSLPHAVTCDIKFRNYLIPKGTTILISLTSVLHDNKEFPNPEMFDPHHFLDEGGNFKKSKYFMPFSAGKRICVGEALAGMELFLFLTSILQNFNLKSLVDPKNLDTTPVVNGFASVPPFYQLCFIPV

MCF7 [6] = assay: Induction of cell cycle arrest in human MCF7 cells assessed as accumulation at G2/M phase at 10 uM after 24 hrs by immunostaining; format: functional, cell-based
[7] = Clearance in mouse microsome measured per mg of protein; format: ADME, Liver; details: microsomes
hERG (KCNH2) = hERG (KCNH2) (Homo sapiens, UniProt Q12809); assay: Inhibition of human ERG at 10 uM
Sequence of hERG (KCNH2) (Q12809 whole entry): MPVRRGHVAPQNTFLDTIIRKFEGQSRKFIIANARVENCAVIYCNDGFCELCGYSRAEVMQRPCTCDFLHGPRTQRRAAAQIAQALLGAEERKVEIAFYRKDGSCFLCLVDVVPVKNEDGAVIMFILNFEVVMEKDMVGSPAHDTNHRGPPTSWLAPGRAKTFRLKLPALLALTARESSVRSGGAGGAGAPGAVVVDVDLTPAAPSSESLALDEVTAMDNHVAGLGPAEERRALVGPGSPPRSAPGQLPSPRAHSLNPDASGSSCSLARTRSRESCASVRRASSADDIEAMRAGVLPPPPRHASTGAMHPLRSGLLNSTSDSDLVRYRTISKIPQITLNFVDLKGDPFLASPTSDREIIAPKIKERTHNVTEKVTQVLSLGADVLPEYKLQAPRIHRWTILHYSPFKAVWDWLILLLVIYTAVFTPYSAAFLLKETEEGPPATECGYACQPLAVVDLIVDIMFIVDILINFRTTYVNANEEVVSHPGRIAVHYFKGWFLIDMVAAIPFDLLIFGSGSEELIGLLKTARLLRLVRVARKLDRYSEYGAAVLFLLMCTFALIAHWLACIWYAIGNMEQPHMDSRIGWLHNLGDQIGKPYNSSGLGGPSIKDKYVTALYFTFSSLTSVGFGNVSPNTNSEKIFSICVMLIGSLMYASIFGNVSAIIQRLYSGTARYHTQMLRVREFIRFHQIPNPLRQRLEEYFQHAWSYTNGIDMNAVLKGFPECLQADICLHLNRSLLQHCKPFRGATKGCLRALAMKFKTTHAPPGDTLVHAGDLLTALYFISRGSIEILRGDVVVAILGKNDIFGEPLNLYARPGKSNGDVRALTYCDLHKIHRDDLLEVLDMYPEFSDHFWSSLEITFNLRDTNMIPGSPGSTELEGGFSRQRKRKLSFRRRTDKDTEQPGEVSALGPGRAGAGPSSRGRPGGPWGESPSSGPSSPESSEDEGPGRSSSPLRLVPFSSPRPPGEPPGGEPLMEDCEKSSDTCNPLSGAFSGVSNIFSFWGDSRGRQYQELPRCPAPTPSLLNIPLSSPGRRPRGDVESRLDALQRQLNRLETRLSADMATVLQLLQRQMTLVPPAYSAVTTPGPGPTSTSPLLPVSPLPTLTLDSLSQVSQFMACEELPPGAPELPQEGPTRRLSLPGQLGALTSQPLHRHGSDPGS

Row | SMILES | IC50 (MCF7 [1]) | IC50 (Aurora kinase B) | IC50 (HCT-116) | IC50 (COLO 205) | IC50 (Aurora kinase A) | Selectivity ratio [2] | IC50 (Cytochrome P450 2D6) | microsomal CLint [3] | IC50 (Cytochrome P450 3A4) | hepatocyte CLint [4] | solubility [5] | IC50 (Cytochrome P450 2C9) | Activity (MCF7 [6]) | microsomal CLint [7] | inhibition at 10 µM (hERG (KCNH2))
1 | CC(=O)Nc1ccc(Cn2nc(Nc3cc[nH]n3)c3ccccc3c2=O)cc1 | > 30 µM | 34 µM | > 30000 nM |  |  |  |  |  |  |  |  |  |  |  | 
2 | Cc1cc(Nc2nn(C)c(=O)c3ccccc23)n[nH]1 | > 30 µM | 17 µM | 5200 nM | > 30 µM | 270 nM |  |  |  |  |  |  |  |  |  | 
3 | Cc1cc(Nc2nn(Cc3ccc(F)cc3)c(=O)c3ccccc23)n[nH]1 | > 30 µM | 69 µM | 1400 nM | 17 µM | 14 nM | > 1000 |  |  |  |  |  |  |  |  | 
4 | Cc1cc(Nc2nn(Cc3ccccc3)c(=O)c3ccccc23)n[nH]1 | 12.6 µM | > 100 µM | 1500 nM | 4.4 µM |  | > 1000 | > 50 µM | 7.4 µL/min/mg | > 50 µM | 2.4 µL/min/1e6 cells | 1.9 µg/mL (≈ 5.73 µM) | 42 µM | Active | 28 µL/min/mg | 
5 | Cc1cc(Nc2nn(Cc3ccc([N+](=O)[O-])cc3)c(=O)c3ccccc23)n[nH]1 | > 30 µM | 0.93 µM | 1400 nM |  | 109 nM |  |  |  |  |  |  |  |  |  | 
6 | Cc1ccc(-n2nc(Nc3cc[nH]n3)c3ccccc3c2=O)cc1 |  |  |  |  | 1000 nM | > 1000 |  |  |  |  |  |  |  |  | 
7 | Cc1cc(Nc2nn(CC(=O)c3ccc(C(F)(F)F)cc3)c(=O)c3ccccc23)n[nH]1 | > 30 µM | > 100 µM | > 30000 nM | > 30 µM | 720 nM | > 1000 |  |  |  |  |  |  |  |  | 
8 | Cc1cc(Nc2nn(Cc3cccnc3)c(=O)c3ccccc23)n[nH]1 | 13.4 µM | 12.7 µM | 2900 nM | 4.1 µM | 17 nM |  |  |  |  |  |  |  |  |  | 
9 | COc1cccc(Cn2nc(Nc3cc(C)[nH]n3)c3ccccc3c2=O)c1 | > 30 µM | 28 µM | 660 nM | 3.6 µM | 36 nM | > 1000 |  |  |  |  |  |  |  |  | 
10 | Cc1cc(Nc2nn(CC(C)C)c(=O)c3ccccc23)n[nH]1 | 4.2 µM | 34 µM | 1100 nM |  | 115 nM |  |  |  |  |  |  |  |  |  | 
11 | Cc1ccc(-n2nc(Nc3cc(C)[nH]n3)c3ccccc3c2=O)cc1 | > 30 µM | > 100 µM | 240 nM | 3.6 µM | 23 nM | > 1000 |  |  |  |  |  |  |  |  | 
12 | Cc1cc(Nc2nn(Cc3ccncc3)c(=O)c3ccccc23)n[nH]1 | > 30 µM | 27 µM | 20200 nM | 13 µM | 270 nM |  |  |  |  |  |  |  |  |  | 
13 | Cc1cc(Nc2nn(Cc3ccc(S(C)(=O)=O)cc3)c(=O)c3ccccc23)n[nH]1 | 4.5 µM | 34 µM | 1700 nM | 4.5 µM | 56 nM |  |  |  |  |  |  |  |  |  | 
14 | Cc1cccc(-n2nc(Nc3cc(C)[nH]n3)c3ccccc3c2=O)c1 | 2.9 µM | > 100 µM | 2300 nM | 3.2 µM | 24 nM | > 1000 |  |  |  |  |  |  |  |  | 
15 | Cc1cc(Nc2nn(Cc3csc(C)n3)c(=O)c3ccccc23)n[nH]1 | > 30 µM | 24 µM | 4180 nM | > 30 µM | 120 nM |  |  |  |  |  |  |  |  |  | 
16 | COc1ccc(C(=O)Cn2nc(Nc3cc(C)[nH]n3)c3ccccc3c2=O)cc1 | > 30 µM | > 100 µM | > 30000 nM | > 30 µM | 67 nM | > 1000 |  |  |  |  |  |  |  |  | 

Row | SMILES | IC50 (MCF7 [1]) | IC50 (Aurora kinase B) | IC50 (HCT-116) | IC50 (COLO 205) | IC50 (Aurora kinase A) | Selectivity ratio [2] | IC50 (Cytochrome P450 2D6) | microsomal CLint [3] | IC50 (Cytochrome P450 3A4) | hepatocyte CLint [4] | solubility [5] | IC50 (Cytochrome P450 2C9) | Activity (MCF7 [6]) | microsomal CLint [7] | inhibition at 10 µM (hERG (KCNH2))
17 | COc1cccc(C(=O)Cn2nc(Nc3cc(C)[nH]n3)c3ccccc3c2=O)c1 | > 30 µM | 67 µM | 2700 nM | > 30 µM | 100 nM | > 1000 |  |  |  |  |  |  |  |  | 
18 | COc1ccc(-n2nc(Nc3cc(C)[nH]n3)c3ccccc3c2=O)cc1 | 3.6 µM | > 100 µM | 700 nM | 3.7 µM | 29 nM |  |  |  |  |  |  |  |  |  | 
19 | CC(=O)Nc1ccc(Cn2nc(Nc3cc(C)[nH]n3)c3ccccc3c2=O)cc1 | > 30 µM | 15 µM | 4200 nM | > 30 µM | 93 nM |  |  |  |  |  |  |  |  |  | 
20 | Cc1cc(Nc2nn(-c3ccc(F)cc3)c(=O)c3ccccc23)n[nH]1 | 1.6 µM | > 100 µM | 800 nM | 1.6 µM | 37 nM |  |  |  |  |  |  |  |  |  | 
21 | Cc1cc(Nc2nn(-c3ccccc3)c(=O)c3ccccc23)n[nH]1 |  |  |  |  |  |  | > 50 µM |  | > 50 µM | 2.3 µL/min/1e6 cells | 1.2 µg/mL (≈ 3.78 µM) | > 50 µM |  | 15.7 µL/min/mg | 20%
22 | Cc1cc(Nc2nn(Cc3cc(F)cc(F)c3)c(=O)c3ccccc23)n[nH]1 | 2.6 µM | > 100 µM | 500 nM | 2.3 µM | 49 nM | > 1000 |  |  |  |  |  |  |  |  | 
23 | COc1ccc(Cn2nc(Nc3cc(C)[nH]n3)c3ccccc3c2=O)cc1 | > 30 µM | 46 µM | 1200 nM | 4.2 µM | 32 nM |  |  |  |  |  |  |  |  |  | 
24 | Cc1cc(Nc2nn(C(C)C)c(=O)c3ccccc23)n[nH]1 | 1.6 µM | 30 µM | 400 nM | 1.7 µM | 35 nM | > 1000 | > 50 µM |  | > 50 µM |  | 7 µg/mL (≈ 24.7 µM) | > 50 µM |  |  | 
25 | Cc1cc(Nc2n[nH]c(=O)c3ccccc23)n[nH]1 |  | 22 µM |  |  | 650 nM | > 1000 |  |  |  |  |  |  |  |  | 
26 | Cc1cc(Nc2nn(CC(=O)c3ccccc3)c(=O)c3ccccc23)n[nH]1 | > 30 µM | > 100 µM | 5440 nM | > 30 µM | 71 nM | > 1000 |  |  |  |  |  |  |  |  | 
27 | Cc1cc(Nc2nn(-c3ccc(Cl)cc3)c(=O)c3ccccc23)n[nH]1 | 11.4 µM | > 100 µM | 820 nM | 2.2 µM | 93 nM | > 1000 |  |  |  |  |  |  |  |  | 
28 | Cc1cc(Nc2nn(CC(F)(F)F)c(=O)c3ccccc23)n[nH]1 | 4.5 µM | 15 µM | 1800 nM |  | 66 nM | > 1000 |  |  |  |  |  |  |  |  | 
29 | Cc1cc(Nc2nn(Cc3cc(F)ccc3F)c(=O)c3ccccc23)n[nH]1 | > 30 µM | > 100 µM | 570 nM | 3.8 µM | 25 nM |  |  |  |  |  |  |  |  |  | 
30 | Cc1cc(Nc2nn(-c3ccc(C(C)(C)C)cc3)c(=O)c3ccccc23)n[nH]1 | 0.78 µM | > 50 µM | 60 nM |  | 240 nM | > 1000 |  |  |  |  |  |  |  |  | 
31 | O=c1c2ccccc2c(Nc2n[nH]c3ccccc23)nn1-c1ccccc1 |  |  |  |  | 14000 nM | > 1000 |  |  |  |  |  |  |  |  | 
